Measured values from ChEMBL document CHEMBL4304745, “On the Process of Discovering Leads That Target the Heparin-Binding Site of Neutrophil Elastase in the Sputum of Cystic Fibrosis Patients” (J Med Chem, 2019).
Activity calls are given as the source filed them. No cut-off for these calls is given here.

Tests used:
Neutrophil elastase = target: T1, Neutrophil elastase (Homo sapiens, UniProt P08246); experiment: Inhibition of human neutrophil elastase using S1384 as substrate preincubated for 5 mins followed by substrate addition
T1 sequence (P08246 whole entry): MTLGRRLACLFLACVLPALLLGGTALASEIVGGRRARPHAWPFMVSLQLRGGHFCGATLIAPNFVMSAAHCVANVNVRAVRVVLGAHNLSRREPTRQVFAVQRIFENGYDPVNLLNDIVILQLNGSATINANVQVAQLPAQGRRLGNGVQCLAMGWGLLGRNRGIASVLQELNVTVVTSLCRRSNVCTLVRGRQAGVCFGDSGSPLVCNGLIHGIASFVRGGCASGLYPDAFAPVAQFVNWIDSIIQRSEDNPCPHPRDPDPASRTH

[1] = target: T2, Neutrophil elastase (Homo sapiens) (UniProt P08246); experiment: Inhibition of neutrophil elastase in cystic fibrosis patient-derived sputum at 2 mM using S1384 as substrate measured after 2 hrs in presence of DNAse1 and 400 mM NaCl; assay type: tissue-based
T2 sequence (whole entry): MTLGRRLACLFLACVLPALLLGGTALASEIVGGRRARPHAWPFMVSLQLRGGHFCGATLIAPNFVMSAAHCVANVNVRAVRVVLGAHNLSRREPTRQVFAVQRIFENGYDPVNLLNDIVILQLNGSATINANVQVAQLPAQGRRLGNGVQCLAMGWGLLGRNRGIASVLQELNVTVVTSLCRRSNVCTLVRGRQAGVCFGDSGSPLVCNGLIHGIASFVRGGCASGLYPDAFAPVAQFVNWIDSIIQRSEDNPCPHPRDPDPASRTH
How it was run: (§1)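 Sputum from cystic fibrosis patients is cleared of insoluble debris by centrifugation and treated with DNase. HNE activity is then read by chromogenic substrate hydrolysis across increasing compound concentrations, up to about 2 mM.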

[2] = target: T2, Neutrophil elastase (Homo sapiens); experiment: Mixed type inhibition of human neutrophil elastase assessed as increase in Km for substrate at 1000 uM using varying levels of S1384 as substrate by Michaelis-Menten plot analysis relative to control
Plasminogen = Plasminogen (Homo sapiens, UniProt P00747); experiment: Inhibition of plasmin (unknown origin) using spectrozyme as substrate preincubated for 5 mins followed by substrate addition
Sequence of Plasminogen (P00747 97-580 limits assumed): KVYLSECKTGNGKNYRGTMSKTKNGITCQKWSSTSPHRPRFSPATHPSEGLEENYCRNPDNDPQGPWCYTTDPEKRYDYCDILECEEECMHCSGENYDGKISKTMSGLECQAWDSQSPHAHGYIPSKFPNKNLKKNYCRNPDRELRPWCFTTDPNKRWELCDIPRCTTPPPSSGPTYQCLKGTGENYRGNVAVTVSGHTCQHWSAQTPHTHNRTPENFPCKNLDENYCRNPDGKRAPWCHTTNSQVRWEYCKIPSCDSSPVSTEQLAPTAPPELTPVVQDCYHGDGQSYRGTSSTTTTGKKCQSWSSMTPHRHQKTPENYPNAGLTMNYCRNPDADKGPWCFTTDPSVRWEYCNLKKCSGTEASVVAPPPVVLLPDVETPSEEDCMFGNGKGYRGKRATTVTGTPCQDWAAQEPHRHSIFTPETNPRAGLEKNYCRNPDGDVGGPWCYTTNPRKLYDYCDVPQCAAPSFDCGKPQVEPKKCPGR
Sequence of Plasminogen (P00747 581-810 limits assumed): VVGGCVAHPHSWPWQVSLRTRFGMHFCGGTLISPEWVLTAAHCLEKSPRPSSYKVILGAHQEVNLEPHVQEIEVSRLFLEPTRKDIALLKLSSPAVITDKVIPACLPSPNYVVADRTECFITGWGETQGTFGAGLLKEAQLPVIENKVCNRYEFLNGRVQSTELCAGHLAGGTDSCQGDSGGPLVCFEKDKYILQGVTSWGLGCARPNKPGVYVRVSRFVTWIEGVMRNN

[3] = target: T2, Neutrophil elastase (Homo sapiens); experiment: Inhibition of neutrophil elastase in cystic fibrosis patient-derived sputum using S1384 as substrate measured after 2 hrs in presence of DNAse1 and 150 mM NaCl; assay type: tissue-based; how it was run: as §1
Prothrombin = Prothrombin (Homo sapiens, UniProt P00734); experiment: Inhibition of thrombin (unknown origin) using spectrozyme as substrate preincubated for 5 mins followed by substrate addition
Plasma [4] = experiment: Anticoagulant activity in human plasma assessed as effect on prothrombin time at 855 uM measured after 5 mins; assay type: ADME, cell-free
How it was run: (§2)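 APTT and PT recorded in human plasma with compound present at concentrations up to 855 µM. The read-out is the change in clotting time relative to untreated plasma.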

[5] = target: T2, Neutrophil elastase (Homo sapiens); experiment: Inhibition of human neutrophil elastase assessed as reduction in elastin-congo red hydrolysis preincubated for 30 mins followed by elastin-congo red addition measured after 48 hrs
How it was run: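 Elastin-congo red hydrolysis by HNE at pH 8. Congo red released by elastin degradation is quantified by absorbance at 497 nm. Run in triplicate; error bars are one standard deviation.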

Plasma [6] = experiment: Anticoagulant activity in human plasma assessed as effect on activated partial thromboplastin time at 855 uM measured after 5 mins; assay type: ADME, cell-free; how it was run: as §2
Homo sapiens [7] = species on record: Homo sapiens; experiment: Selectivity ratio of IC50 for factor 11 (unknown origin) to IC50 for human neutrophil elastase
Coagulation factor XI = Coagulation factor XI (Homo sapiens, UniProt P03951); experiment: Inhibition of factor 11a (unknown origin) using S-2366 as substrate preincubated for 5 mins followed by substrate addition
Sequence of Coagulation factor XI (P03951 19-387 limits assumed): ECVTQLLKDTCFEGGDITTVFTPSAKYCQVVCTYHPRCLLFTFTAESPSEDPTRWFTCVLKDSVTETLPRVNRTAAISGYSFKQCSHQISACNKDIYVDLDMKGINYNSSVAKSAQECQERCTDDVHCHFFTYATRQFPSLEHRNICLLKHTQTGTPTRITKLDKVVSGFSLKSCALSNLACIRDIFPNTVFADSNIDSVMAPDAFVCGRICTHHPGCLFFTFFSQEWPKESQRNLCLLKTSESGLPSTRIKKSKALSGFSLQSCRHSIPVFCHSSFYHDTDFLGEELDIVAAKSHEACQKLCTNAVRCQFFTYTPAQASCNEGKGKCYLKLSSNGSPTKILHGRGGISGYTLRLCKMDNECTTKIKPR
Sequence of Coagulation factor XI (P03951 388-625 limits assumed): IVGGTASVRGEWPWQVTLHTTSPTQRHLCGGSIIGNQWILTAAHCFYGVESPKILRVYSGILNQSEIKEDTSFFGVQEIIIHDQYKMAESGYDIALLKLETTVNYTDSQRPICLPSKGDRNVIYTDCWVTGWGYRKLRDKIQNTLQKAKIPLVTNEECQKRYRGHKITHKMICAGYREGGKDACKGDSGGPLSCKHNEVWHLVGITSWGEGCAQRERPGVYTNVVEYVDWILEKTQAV

Homo sapiens [8] = species on record: Homo sapiens; experiment: Selectivity ratio of IC50 for thrombin (unknown origin) to IC50 for human neutrophil elastase
Homo sapiens [9] = species on record: Homo sapiens; experiment: Selectivity ratio of IC50 for factor 10a (unknown origin) to IC50 for human neutrophil elastase
Cathepsin G = target: T3, Cathepsin G (Homo sapiens, UniProt P08311); experiment: Inhibition of human leukocyte cathepsin G using S7388 as substrate preincubated for 5 mins followed by substrate addition
T3 sequence (P08311 whole entry): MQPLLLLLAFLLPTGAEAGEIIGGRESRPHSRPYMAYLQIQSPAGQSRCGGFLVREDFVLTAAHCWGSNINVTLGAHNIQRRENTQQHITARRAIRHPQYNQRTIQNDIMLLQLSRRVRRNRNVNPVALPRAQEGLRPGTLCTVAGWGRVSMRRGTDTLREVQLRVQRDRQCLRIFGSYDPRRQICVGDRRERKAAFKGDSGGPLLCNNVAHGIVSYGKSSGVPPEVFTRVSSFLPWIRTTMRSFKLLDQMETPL

[10] = target: T2, Neutrophil elastase (Homo sapiens); experiment: Inhibition of neutrophil elastase in cystic fibrosis patient-derived sputum up to 250 using S1384 as substrate measured after 2 hrs in presence of DNAse1 and 150 mM NaCl; assay type: tissue-based
[11] = target: T2, Neutrophil elastase (Homo sapiens); experiment: Mixed type inhibition of human neutrophil elastase assessed as decrease in Vmax for substrate at 1000 uM using varying levels of S1384 as substrate by Michaelis-Menten plot analysis relative to control
[12] = target: T2, Neutrophil elastase (Homo sapiens); experiment: Inhibition of neutrophil elastase in cystic fibrosis patient-derived sputum 2 mM using S1384 as substrate measured after 2 hrs; assay type: tissue-based
Coagulation factor X = Coagulation factor X (Homo sapiens, UniProt P00742); experiment: Inhibition of factor 10a (unknown origin) using spectrozyme as substrate preincubated for 5 mins followed by substrate addition
Sequence of Coagulation factor X (P00742 41-179 limits assumed): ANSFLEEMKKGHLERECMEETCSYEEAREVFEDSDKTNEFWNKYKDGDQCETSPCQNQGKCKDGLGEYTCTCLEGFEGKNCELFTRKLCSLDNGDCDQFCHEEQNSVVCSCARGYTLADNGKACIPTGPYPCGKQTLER
Sequence of Coagulation factor X (P00742 235-488 limits assumed): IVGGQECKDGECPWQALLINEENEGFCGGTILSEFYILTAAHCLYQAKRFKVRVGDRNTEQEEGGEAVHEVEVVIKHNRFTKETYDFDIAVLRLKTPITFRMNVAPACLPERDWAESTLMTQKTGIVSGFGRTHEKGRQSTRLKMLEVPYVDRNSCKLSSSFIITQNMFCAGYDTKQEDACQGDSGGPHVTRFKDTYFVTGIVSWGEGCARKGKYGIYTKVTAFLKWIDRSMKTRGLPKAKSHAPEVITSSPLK

[13] = target: T2, Neutrophil elastase (Homo sapiens); experiment: Inhibition of neutrophil elastase in cystic fibrosis patient-derived sputum at 2 mM using S1384 as substrate measured after 2 hrs in presence of DNAse1 and 150 mM NaCl; assay type: tissue-based; how it was run: as §1
Myeloblastin = target: T4, Myeloblastin (Homo sapiens, UniProt P24158); experiment: Inhibition of human neutrophil proteinase 3 using M4765 as substrate preincubated for 5 mins followed by substrate addition
T4 sequence (P24158 whole entry): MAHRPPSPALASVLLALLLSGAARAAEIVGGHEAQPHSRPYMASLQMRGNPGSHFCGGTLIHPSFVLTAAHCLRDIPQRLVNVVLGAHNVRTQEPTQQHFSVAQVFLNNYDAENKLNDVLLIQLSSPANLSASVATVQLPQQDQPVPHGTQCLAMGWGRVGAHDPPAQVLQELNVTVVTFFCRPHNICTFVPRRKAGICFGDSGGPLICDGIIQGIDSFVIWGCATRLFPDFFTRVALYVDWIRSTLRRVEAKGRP

Homo sapiens [14] = species on record: Homo sapiens; experiment: Selectivity ratio of IC50 for plasmin (unknown origin) to IC50 for human neutrophil elastase
[15] = Solubility of the compound in water; assay type: physicochemical
[16] = compound: O=c1cc(-c2ccc(OS(=O)(=O)O)cc2)oc2cc(OS(=O)(=O)O)cc(OCc3cccc(COc4cc(OS(=O)(=O)O)cc5oc(-c6ccc(OS(=O)(=O)O)cc6)cc(=O)c45)n3)c12; experiment: Mixed type inhibition of human neutrophil elastase assessed as Vmax for substrate at 250 uM using varying levels of S1384 as substrate by Michaelis-Menten plot analysis (reference value: 40.1 +/- 0.5 mAU/min)
[17] = compound: O=c1cc(-c2ccc(OS(=O)(=O)O)cc2)oc2cc(OS(=O)(=O)O)cc(OCc3cccc(COc4cc(OS(=O)(=O)O)cc5oc(-c6ccc(OS(=O)(=O)O)cc6)cc(=O)c45)n3)c12; experiment: Mixed type inhibition of human neutrophil elastase assessed as Vmax for substrate at 1000 uM using varying levels of S1384 as substrate by Michaelis-Menten plot analysis (reference value: 40.1 +/- 0.5 mAU/min)
[18] = compound: O=c1cc(-c2ccc(OS(=O)(=O)O)cc2)oc2cc(OS(=O)(=O)O)cc(OCc3cccc(COc4cc(OS(=O)(=O)O)cc5oc(-c6ccc(OS(=O)(=O)O)cc6)cc(=O)c45)n3)c12; experiment: Mixed type inhibition of human neutrophil elastase assessed as Vmax for substrate at 500 uM using varying levels of S1384 as substrate by Michaelis-Menten plot analysis (reference value: 40.1 +/- 0.5 mAU/min)
[19] = compound: O=c1cc(-c2ccc(OS(=O)(=O)O)cc2)oc2cc(OS(=O)(=O)O)cc(OCc3cccc(COc4cc(OS(=O)(=O)O)cc5oc(-c6ccc(OS(=O)(=O)O)cc6)cc(=O)c45)n3)c12; experiment: Mixed type inhibition of human neutrophil elastase assessed as Km for substrate at 250 uM using varying levels of S1384 as substrate by Michaelis-Menten plot analysis (reference value: 650 +/- 24 uM)
[20] = compound: O=c1cc(-c2ccc(OS(=O)(=O)O)cc2)oc2cc(OS(=O)(=O)O)cc(OCc3cccc(COc4cc(OS(=O)(=O)O)cc5oc(-c6ccc(OS(=O)(=O)O)cc6)cc(=O)c45)n3)c12; experiment: Mixed type inhibition of human neutrophil elastase assessed as Km for substrate at 500 uM using varying levels of S1384 as substrate by Michaelis-Menten plot analysis (reference value: 650 +/- 24 uM)
[21] = compound: O=c1cc(-c2ccc(OS(=O)(=O)O)cc2)oc2cc(OS(=O)(=O)O)cc(OCc3cccc(COc4cc(OS(=O)(=O)O)cc5oc(-c6ccc(OS(=O)(=O)O)cc6)cc(=O)c45)n3)c12; experiment: Mixed type inhibition of human neutrophil elastase assessed as Vmax for substrate at 750 uM using varying levels of S1384 as substrate by Michaelis-Menten plot analysis (reference value: 40.1 +/- 0.5 mAU/min)
[22] = compound: O=c1cc(-c2ccc(OS(=O)(=O)O)cc2)oc2cc(OS(=O)(=O)O)cc(OCc3cccc(COc4cc(OS(=O)(=O)O)cc5oc(-c6ccc(OS(=O)(=O)O)cc6)cc(=O)c45)n3)c12; experiment: Mixed type inhibition of human neutrophil elastase assessed as Km for substrate at 1000 uM using varying levels of S1384 as substrate by Michaelis-Menten plot analysis (reference value: 650 +/- 24 uM)
[23] = compound: O=c1cc(-c2ccc(OS(=O)(=O)O)cc2)oc2cc(OS(=O)(=O)O)cc(OCc3cccc(COc4cc(OS(=O)(=O)O)cc5oc(-c6ccc(OS(=O)(=O)O)cc6)cc(=O)c45)n3)c12; experiment: Mixed type inhibition of human neutrophil elastase assessed as Km for substrate at 750 uM using varying levels of S1384 as substrate by Michaelis-Menten plot analysis (reference value: 650 +/- 24 uM)

For `O=c1cc(-c2ccc(OS(=O)(=O)O)cc2)oc2cc(OS(=O)(=O)O)cc(OCc3cccc(COc4cc(OS(=O)(=O)O)cc5oc(-c6ccc(OS(=O)(=O)O)cc6)cc(=O)c45)c3)c12`, the IC50 (Neutrophil elastase) was 157 µM.

With `O=c1cc(-c2ccc(OS(=O)(=O)[O-])cc2)oc2cc(OS(=O)(=O)[O-])cc(OCc3cccc(COc4cc(OS(=O)(=O)[O-])cc5oc(-c6ccc(OS(=O)(=O)[O-])cc6)cc(=O)c45)n3)c12.[Na+].[Na+].[Na+].[Na+]` the inhibition [1] was “Active”, the fold change (FC) [2] was 3 and the “inhibition (INH)” value (Plasminogen) was “Active”. The inhibition [3] was “Dose-dependent effect”, the “inhibition (INH)” value (Prothrombin) was “Active” and the Activity (Plasma [4]) was “Non-Toxic”. For the same molecule, the inhibition [5] was “Active”, the Activity (Plasma [6]) was “Non-Toxic” and the Ratio IC50 (Homo sapiens [7]) was 28. For the same molecule, the “inhibition (INH)” value (Coagulation factor XI) was “Active”, the Ratio IC50 (Homo sapiens [8]) was greater than 50 and the Ratio IC50 (Homo sapiens [9]) was greater than 50. For the same molecule, the IC50 (Cathepsin G) was 1.1 µM, the inhibition [10] was “inactive” and the fold change (FC) [11] was 2.5. For the same molecule, the inhibition [12] was “inactive”, the “inhibition (INH)” value (Coagulation factor X) was “Active” and the IC50 (Neutrophil elastase) was 0.69 µM. The inhibition [13] was 100%, the IC50 (Myeloblastin) was 54 µM and the Ratio IC50 (Homo sapiens [14]) was greater than 50. The solubility [15] was greater than 10000 µg/mL.

B1: Neutrophil elastase (Homo sapiens), P08246 (protein)
chain: MTLGRRLACLFLACVLPALLLGGTALASEIVGGRRARPHAWPFMVSLQLRGGHFCGATLIAPNFVMSAAHCVANVNVRAVRVVLGAHNLSRREPTRQVFAVQRIFENGYDPVNLLNDIVILQLNGSATINANVQVAQLPAQGRRLGNGVQCLAMGWGLLGRNRGIASVLQELNVTVVTSLCRRSNVCTLVRGRQAGVCFGDSGSPLVCNGLIHGIASFVRGGCASGLYPDAFAPVAQFVNWIDSIIQRSEDNPCPHPRDPDPASRTH
In the case of B1, the Vmax [16] is reported as 38.6 mAU/min, the Vmax [17] is reported as 15.3 mAU/min and the Vmax [18] is reported as 30.3 mAU/min. For the same molecule, the Km [19] was 908 µM, the Km [20] was 788 µM and the Vmax [21] was 19 mAU/min. It also gave a Km [22] of 1670 µM and a Km [23] of 1220 µM.
